Assay results from ChEMBL document CHEMBL4382241, “Synthesis and evaluation of third generation vitamin D3 analogues as inhibitors of Hedgehog signaling” (Eur J Med Chem, 2019).
Activity calls are given as the source filed them. No cut-off for these calls is given here.

How the values were obtained:
[1] = organism: Mus musculus; test: Inhibition of Hedgehog signaling pathway in mouse C3H10T1/2 cells assessed as reduction in oxysterol-induced Gli1 mRNA expression at 1 uM after 24 hrs by q-PCR analysis relative to oxysterol alone; type: cell-based; parameters: scale not given: the % may be the effect or the level left
Procedure, shortened: (§1)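 Gli1 transcription was induced in C3H10T1/2 cells by co-treating with 20(S)-OHC and 22(S)-OHC (5 µM each) plus analogue for 24 h. Gli1 mRNA was quantified by qPCR and expressed as % of the oxysterol-only control (set to 100%). Data are mean ± SEM of at least two separate experiments run in triplicate.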

[2] = target: T1, Vitamin D3 receptor (Mus musculus) (UniProt P48281); test: Activation of VDR in mouse C3H10T1/2 cells assessed as change in Cyp24A1 mRNA expression at 5 uM after 24 hrs by q-PCR analysis relative to control; type: cell-based
T1 sequence (whole entry): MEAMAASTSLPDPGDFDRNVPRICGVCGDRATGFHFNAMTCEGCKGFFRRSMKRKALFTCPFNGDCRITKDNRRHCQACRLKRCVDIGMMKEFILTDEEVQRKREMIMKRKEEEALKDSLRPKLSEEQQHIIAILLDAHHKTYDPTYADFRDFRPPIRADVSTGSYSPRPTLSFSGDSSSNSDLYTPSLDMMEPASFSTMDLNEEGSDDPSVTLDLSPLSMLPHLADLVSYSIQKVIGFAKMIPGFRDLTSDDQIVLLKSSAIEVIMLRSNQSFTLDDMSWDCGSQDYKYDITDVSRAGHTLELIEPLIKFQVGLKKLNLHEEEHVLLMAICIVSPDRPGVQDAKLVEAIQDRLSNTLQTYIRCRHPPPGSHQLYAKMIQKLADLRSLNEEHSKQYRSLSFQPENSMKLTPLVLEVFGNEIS

[3] = target: T1, Vitamin D3 receptor (Mus musculus); test: Activation of VDR in mouse ASZ001 cells assessed as change in Cyp24A1 mRNA expression at 1 uM after 48 hrs by q-PCR analysis relative to control; type: cell-based
[4] = tested on: Medulloblastoma cell; test: Antiproliferative activity against medulloblastoma cells derived from conditional patched knockout mouse after 48 hrs by [3H]-thymidine incorporation assay; type: functional
Procedure, shortened: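 Primary tumour cells from Math1-Cre;Ptc fl/fl medulloblastoma were isolated and cultured in vitro, then incubated with analogue for 48 h in a proliferation assay. GI50 is mean ± SEM of at least two separate experiments performed in triplicate.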

[5] = Half life in rat liver homogenates; type: ADME, tissue-based
[6] = organism: Mus musculus; test: Inhibition of Hedgehog signaling pathway in VDR-deficient mouse C3H10T1/2 cells assessed as reduction in oxysterol-induced Gli1 mRNA expression at 1 uM after 24 hrs by q-PCR analysis
[7] = organism: Mus musculus; test: Inhibition of Hedgehog signaling pathway in Sufu-deficient mouse C3H10T1/2 cells assessed as reduction in oxysterol-induced Gli1 mRNA expression at 1 uM after 24 hrs by q-PCR analysis
[8] = organism: Mus musculus; test: Inhibition of Hedgehog signaling pathway in VDR-deficient mouse C3H10T1/2 cells assessed as change in CYP24A1 mRNA expression at 1 uM after 24 hrs by q-PCR analysis; parameters: scale not given: the % may be the effect or the level left
[9] = organism: Mus musculus; test: Inhibition of Hedgehog signaling pathway in Sufu-deficient mouse C3H10T1/2 cells assessed as change in CYP24A1 mRNA expression at 1 uM after 24 hrs by q-PCR analysis; parameters: scale not given: the % may be the effect or the level left
[10] = organism: Mus musculus; test: Inhibition of Hedgehog signaling pathway in mouse C3H10T1/2 cells assessed as reduction in oxysterol-induced Gli1 mRNA expression at 2.5 uM after 24 hrs by q-PCR analysis relative to oxysterol alone; type: cell-based; procedure, shortened: as §1
[11] = Inhibition of Hedgehog signaling pathway in mouse C3H10T1/2 cells assessed as reduction in oxysterol-induced Gli1 mRNA expression after 24 hrs by q-PCR analysis; type: cell-based; details: C3H 10T1/2, 24 h
[12] = target: T1, Vitamin D3 receptor (Mus musculus); test: Activation of VDR in mouse C3H10T1/2 cells assessed as change in Cyp24A1 mRNA expression at 2.5 uM after 24 hrs by q-PCR analysis relative to control; type: cell-based
[13] = Inhibition of Hedgehog signaling pathway in mouse ASZ001 cells assessed as reduction in […] Gli1 mRNA expression after 48 hrs by q-PCR analysis; type: cell-based; details: ASZ001, 48 h
[14] = target: T2, Vitamin D3 receptor (Mus musculus, UniProt P48281); test: Activation of VDR in mouse ASZ001 cells assessed as change in Cyp24A1 mRNA expression after 48 hrs by q-PCR analysis; type: cell-based
T2 sequence (P48281 whole entry): T1 sequence (whole entry)
Procedure, shortened: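 In ASZ001 cells, full dose-response Cyp24A1 mRNA measurement by qPCR was done relative to DMSO control (1.0). EC50 values are mean ± SEM of at least two separate experiments performed in triplicate.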

Row | Activity [2] | Activity [3] | GI50 [4] | half-life [5] | inhibition [6] | inhibition [7] | Activity [8] | Activity [9] | IC50 [11] | Activity [12] | IC50 [13] | EC50 [14] | SMILES | Activity [1] | % Gli1 activity [10]
1 | > 30000% | > 30000% | 1.4 µM | > 2 h | inactive | inactive | 530% | 590% | – | – | – | – | C=C1/C(=C\C=C2/CCC[C@]3(C)[C@@H]([C@H](C)CCCC(C)(C)O)CC[C@@H]23)C[C@@H](O)C[C@@H]1O [CALCITRIOL] | 30% | –
2 | – | 11000% | – | – | – | – | – | – | 0.4 µM | > 30000% | 0.5 µM | 0.6 µM | C=C1CC[C@H](O)C/C1=C/C=C1\CCC[C@]2(C)[C@@H]([C@H](C)CCCC(C)(C)O)CC[C@@H]12 [CALCIFEDIOL ANHYDROUS] | – | 9.2%
